{"source": "ChEMBL document CHEMBL1142269", "about": "“Imidazo[4,5-c]quinolines as inhibitors of the PI3K/PKB-pathway” (Bioorg Med Chem Lett, 2008)", "key": {"[1]": {"assay": "Antiproliferative activity against human U87MG cells", "type": "functional, cell-based, U-87MG ATCC", "conditions": "U-87 MG", "summary_of_the_method": "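Antiproliferation run in vitro on U87MG cells; potency expressed as EC50.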"}, "[2]": {"target": "T1, 3-phosphoinositide-dependent protein kinase 1 (Homo sapiens, UniProt O15530)", "T1 sequence (O15530 whole entry)": "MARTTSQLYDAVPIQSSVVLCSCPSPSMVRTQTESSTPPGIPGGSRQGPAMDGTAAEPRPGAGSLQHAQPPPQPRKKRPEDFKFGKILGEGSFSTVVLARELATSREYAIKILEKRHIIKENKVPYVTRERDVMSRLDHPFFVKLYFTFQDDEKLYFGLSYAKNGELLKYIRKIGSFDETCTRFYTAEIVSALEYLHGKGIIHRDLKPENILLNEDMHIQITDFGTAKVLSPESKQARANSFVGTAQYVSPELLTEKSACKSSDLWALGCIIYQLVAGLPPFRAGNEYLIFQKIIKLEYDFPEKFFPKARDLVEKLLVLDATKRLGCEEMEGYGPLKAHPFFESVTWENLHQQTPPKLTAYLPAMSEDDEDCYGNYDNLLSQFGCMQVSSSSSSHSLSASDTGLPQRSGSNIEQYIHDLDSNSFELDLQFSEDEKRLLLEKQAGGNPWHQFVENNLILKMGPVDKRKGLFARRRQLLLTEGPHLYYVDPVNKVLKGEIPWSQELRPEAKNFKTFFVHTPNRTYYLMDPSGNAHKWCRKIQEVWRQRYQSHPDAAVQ", "assay": "Inhibition of PDK1", "summary_of_the_method": "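Biochemical PDK1 enzymatic activity assay at 10 µM ATP; IC50 determined.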"}, "[3]": {"assay": "Antitumor activity in mouse bearing human PC3M tumor assessed as reduction of tumor growth at 60 mg/kg, po bid after 27 days", "type": "functional, PC-3M", "parameters": "scale not given: the % may be the effect or the level left", "summary_of_the_method": "(§1)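 PC3M tumour-bearing mice, oral dosing twice per day at 50 or 60 mg/kg in NMP/PEG300 vehicle. T/C taken on day 27 as mean difference of treated group over mean difference of vehicle control, ×100. Significance by one-way ANOVA followed by post hoc Dunnett's test versus control.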"}, "[4]": {"target": "Phosphatidylinositol 4,5-bisphosphate 3-kinase catalytic subunit beta isoform (Homo sapiens, UniProt P42338)", "sequence (P42338 whole entry, canonical isoform)": "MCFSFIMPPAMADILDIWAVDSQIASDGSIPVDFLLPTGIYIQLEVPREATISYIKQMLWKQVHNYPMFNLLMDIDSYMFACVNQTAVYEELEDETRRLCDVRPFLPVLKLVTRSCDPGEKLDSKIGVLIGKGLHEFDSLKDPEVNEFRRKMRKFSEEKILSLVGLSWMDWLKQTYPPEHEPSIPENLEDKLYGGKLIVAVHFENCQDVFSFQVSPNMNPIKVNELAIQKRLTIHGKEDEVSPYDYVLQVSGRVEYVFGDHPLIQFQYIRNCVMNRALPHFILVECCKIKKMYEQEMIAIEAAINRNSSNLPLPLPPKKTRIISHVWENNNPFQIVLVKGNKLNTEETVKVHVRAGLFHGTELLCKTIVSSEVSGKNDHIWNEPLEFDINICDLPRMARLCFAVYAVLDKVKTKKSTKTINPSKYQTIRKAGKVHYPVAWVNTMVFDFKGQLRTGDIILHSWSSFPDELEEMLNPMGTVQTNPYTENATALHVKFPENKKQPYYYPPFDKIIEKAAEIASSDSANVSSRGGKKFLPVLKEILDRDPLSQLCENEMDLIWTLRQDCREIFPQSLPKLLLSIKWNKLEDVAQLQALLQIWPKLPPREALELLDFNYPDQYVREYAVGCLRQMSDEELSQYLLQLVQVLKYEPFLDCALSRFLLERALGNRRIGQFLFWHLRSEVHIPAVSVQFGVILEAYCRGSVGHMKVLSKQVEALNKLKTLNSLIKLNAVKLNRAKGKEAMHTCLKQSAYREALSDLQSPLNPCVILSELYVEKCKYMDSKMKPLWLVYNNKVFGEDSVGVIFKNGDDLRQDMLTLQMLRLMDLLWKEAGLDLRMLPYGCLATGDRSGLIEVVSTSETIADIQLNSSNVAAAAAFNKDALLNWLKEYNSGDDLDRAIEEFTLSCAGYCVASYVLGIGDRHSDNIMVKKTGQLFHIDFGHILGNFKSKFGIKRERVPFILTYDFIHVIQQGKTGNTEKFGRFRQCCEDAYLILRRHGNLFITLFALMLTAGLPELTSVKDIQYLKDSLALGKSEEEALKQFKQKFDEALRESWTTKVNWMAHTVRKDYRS", "assay": "Inhibition of PI3K p110beta"}, "[5]": {"assay": "Antitumor activity in mouse bearing human PC3M tumor assessed as reduction of tumor growth at 50 mg/kg, po bid after 27 days", "type": "functional, PC-3M", "parameters": "scale not given: the % may be the effect or the level left", "summary_of_the_method": "as §1"}, "[6]": {"target": "Phosphatidylinositol 4,5-bisphosphate 3-kinase catalytic subunit gamma isoform (Homo sapiens, UniProt P48736)", "sequence (P48736 whole entry, canonical isoform)": "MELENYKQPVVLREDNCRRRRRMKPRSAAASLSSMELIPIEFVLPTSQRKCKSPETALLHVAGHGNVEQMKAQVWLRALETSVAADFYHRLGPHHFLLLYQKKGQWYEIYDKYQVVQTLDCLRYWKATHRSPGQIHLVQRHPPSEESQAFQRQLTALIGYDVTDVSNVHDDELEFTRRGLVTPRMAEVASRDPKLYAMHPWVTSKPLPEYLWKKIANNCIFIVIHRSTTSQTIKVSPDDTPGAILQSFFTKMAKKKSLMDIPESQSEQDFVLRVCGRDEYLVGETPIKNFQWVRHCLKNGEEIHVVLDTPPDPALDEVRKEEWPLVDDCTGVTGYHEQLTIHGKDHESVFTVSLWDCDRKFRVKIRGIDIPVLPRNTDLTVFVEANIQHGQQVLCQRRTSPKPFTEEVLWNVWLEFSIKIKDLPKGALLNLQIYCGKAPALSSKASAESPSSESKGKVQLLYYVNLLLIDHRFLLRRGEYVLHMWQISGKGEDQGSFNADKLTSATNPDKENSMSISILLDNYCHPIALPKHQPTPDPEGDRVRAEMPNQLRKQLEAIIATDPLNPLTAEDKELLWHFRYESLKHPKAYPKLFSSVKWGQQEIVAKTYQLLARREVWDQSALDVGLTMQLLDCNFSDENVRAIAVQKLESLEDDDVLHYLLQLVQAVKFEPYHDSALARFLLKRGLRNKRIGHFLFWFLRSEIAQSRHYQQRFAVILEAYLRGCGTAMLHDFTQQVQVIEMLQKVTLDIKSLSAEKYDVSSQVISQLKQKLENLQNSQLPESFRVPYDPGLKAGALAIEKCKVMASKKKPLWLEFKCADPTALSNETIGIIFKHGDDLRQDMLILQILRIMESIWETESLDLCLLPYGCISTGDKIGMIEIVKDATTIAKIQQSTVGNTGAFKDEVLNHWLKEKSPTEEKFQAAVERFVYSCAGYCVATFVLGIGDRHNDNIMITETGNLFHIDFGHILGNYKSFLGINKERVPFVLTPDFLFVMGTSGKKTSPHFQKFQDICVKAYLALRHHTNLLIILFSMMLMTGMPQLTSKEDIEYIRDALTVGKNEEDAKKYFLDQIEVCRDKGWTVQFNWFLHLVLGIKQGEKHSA", "assay": "Inhibition of PI3K p110gamma"}, "[7]": {"target": "T2, Phosphatidylinositol 4,5-bisphosphate 3-kinase catalytic subunit delta isoform (Homo sapiens, UniProt O00329)", "T2 sequence (O00329 whole entry)": "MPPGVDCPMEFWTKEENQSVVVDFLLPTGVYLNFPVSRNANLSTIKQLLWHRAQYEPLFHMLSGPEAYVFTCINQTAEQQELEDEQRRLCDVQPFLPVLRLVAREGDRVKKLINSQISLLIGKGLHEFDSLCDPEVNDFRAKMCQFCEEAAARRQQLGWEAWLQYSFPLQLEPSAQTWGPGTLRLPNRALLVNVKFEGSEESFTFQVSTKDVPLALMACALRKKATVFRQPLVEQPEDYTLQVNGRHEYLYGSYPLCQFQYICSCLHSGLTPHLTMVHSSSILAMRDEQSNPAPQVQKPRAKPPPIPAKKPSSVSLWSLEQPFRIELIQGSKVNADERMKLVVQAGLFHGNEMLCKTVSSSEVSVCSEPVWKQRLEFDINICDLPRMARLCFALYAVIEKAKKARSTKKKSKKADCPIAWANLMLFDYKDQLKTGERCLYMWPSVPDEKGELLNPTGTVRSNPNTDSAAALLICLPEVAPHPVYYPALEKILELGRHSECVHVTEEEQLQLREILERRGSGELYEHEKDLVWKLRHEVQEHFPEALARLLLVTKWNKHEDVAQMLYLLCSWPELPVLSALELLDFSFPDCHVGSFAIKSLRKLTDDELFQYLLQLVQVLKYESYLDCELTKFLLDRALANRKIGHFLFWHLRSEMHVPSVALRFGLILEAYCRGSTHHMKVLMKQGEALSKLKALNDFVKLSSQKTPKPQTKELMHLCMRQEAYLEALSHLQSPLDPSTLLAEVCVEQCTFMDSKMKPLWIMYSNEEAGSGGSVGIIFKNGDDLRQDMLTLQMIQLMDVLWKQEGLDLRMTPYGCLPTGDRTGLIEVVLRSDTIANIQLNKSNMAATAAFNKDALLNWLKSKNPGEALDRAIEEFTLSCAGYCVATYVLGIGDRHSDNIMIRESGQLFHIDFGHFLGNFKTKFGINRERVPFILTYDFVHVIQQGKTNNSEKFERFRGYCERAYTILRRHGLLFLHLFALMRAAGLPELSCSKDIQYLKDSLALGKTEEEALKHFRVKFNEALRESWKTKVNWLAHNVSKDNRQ", "assay": "Inhibition of PI3K p110delta"}, "[8]": {"target": "Phosphatidylinositol 4,5-bisphosphate 3-kinase catalytic subunit alpha isoform (Homo sapiens, UniProt P42336)", "sequence (P42336 whole entry, canonical isoform)": "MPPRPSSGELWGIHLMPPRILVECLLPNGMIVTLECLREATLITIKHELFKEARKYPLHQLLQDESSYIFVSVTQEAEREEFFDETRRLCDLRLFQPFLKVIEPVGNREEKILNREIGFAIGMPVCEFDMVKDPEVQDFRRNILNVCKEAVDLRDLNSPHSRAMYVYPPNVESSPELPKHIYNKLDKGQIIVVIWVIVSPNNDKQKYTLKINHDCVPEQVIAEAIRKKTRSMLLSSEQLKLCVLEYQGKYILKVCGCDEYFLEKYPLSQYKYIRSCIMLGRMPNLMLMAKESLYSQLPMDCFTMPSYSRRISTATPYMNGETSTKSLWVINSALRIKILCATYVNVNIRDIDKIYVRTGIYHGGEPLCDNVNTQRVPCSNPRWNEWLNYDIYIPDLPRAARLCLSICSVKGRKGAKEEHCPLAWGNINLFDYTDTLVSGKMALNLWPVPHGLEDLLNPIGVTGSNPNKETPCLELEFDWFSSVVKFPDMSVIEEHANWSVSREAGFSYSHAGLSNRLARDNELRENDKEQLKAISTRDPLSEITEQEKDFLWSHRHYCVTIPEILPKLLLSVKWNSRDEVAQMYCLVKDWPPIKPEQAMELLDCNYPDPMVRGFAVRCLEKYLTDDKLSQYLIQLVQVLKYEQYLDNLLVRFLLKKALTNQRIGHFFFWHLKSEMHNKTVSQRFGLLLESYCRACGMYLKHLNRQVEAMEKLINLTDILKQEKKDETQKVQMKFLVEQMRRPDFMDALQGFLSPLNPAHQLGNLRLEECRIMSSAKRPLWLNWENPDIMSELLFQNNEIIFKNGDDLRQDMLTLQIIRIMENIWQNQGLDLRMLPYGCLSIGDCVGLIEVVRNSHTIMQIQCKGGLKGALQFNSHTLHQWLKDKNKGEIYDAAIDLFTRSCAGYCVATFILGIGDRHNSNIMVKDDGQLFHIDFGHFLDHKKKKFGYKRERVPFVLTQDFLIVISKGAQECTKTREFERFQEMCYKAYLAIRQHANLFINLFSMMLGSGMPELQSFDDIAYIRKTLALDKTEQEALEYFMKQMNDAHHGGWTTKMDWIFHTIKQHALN", "assay": "Inhibition of PI3K p110alpha"}, "[9]": {"assay": "Antitumor activity in athymic mouse bearing human PC3M tumor assessed as reduction of tumor growth at 75 mg/kg, po bid after 15 days", "type": "functional, PC-3M", "parameters": "scale not given: the % may be the effect or the level left", "summary_of_the_method": "(§2)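 PC3M tumour-bearing mice, compound formulated in NMP/PEG300, given orally twice per day at 50 or 75 mg/kg. Tumour volume read on day 15. T/C = mean difference of treated group ÷ mean difference of vehicle-treated control group × 100.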"}, "[10]": {"assay": "Antitumor activity in athymic mouse bearing human PC3M tumor assessed as reduction of tumor growth at 50 mg/kg, po bid after 15 days", "type": "functional, PC-3M", "parameters": "scale not given: the % may be the effect or the level left", "summary_of_the_method": "as §2"}, "[11]": {"assay": "Inhibition of PKA at 10 uM"}, "[12]": {"target": "RAC-alpha serine/threonine-protein kinase (Homo sapiens) (UniProt P31749)", "sequence (P31749 whole entry)": "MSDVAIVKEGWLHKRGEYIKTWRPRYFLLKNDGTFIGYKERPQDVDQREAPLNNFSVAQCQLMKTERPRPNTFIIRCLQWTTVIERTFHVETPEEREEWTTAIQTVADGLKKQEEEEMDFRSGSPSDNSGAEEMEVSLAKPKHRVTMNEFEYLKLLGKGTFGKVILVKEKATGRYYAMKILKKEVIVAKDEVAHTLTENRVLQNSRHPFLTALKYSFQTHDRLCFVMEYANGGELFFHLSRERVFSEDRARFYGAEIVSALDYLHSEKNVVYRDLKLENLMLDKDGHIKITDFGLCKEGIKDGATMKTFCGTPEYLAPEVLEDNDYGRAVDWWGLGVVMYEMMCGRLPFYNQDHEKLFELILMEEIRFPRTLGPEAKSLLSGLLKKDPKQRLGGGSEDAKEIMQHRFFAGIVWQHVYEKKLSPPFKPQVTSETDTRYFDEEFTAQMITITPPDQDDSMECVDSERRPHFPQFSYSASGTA", "assay": "Inhibition of PKB at 10 uM"}}, "data": [{"smiles": "CCc1nc2cnc3ccc(C#Cc4cccnc4)cc3c2n1-c1ccc(CC#N)cc1", "values": [{"measurement": "EC50", "setting": "[1]", "value": 400, "unit": "nM"}, {"measurement": "IC50", "setting": "[2]", "value": 327, "unit": "nM"}]}, {"smiles": "Cc1nc2cnc3ccc(C#Cc4cccnc4)cc3c2n1-c1ccc(CC#N)cc1", "values": [{"measurement": "EC50", "setting": "[1]", "value": 275, "unit": "nM"}, {"measurement": "IC50", "setting": "[2]", "value": 110, "unit": "nM"}]}, {"smiles": "Cn1c(=O)n(-c2ccc(C(C)(C)C#N)cc2)c2c3cc(C#Cc4cccnc4)ccc3ncc21", "values": [{"measurement": "Activity", "setting": "[3]", "value": 9, "unit": "%"}, {"measurement": "IC50", "setting": "[4]", "value": 2340, "unit": "nM"}, {"measurement": "Activity", "setting": "[5]", "value": 31, "unit": "%"}, {"measurement": "EC50", "setting": "[1]", "value": 13, "unit": "nM"}, {"measurement": "IC50", "setting": "[6]", "value": 382, "unit": "nM"}, {"measurement": "IC50", "setting": "[2]", "value": "> 25000", "unit": "nM"}, {"measurement": "IC50", "setting": "[7]", "value": 201, "unit": "nM"}, {"measurement": "IC50", "setting": "[8]", "value": 72, "unit": "nM"}]}, {"smiles": "Cc1nc2cnc3ccc(C#Cc4cccnc4)cc3c2n1-c1ccc(C(C)C#N)cc1", "note": "(stereo not given)", "values": [{"measurement": "Activity", "setting": "[9]", "value": 50, "unit": "%"}, {"measurement": "IC50", "setting": "[4]", "value": 446, "unit": "nM"}, {"measurement": "Activity", "setting": "[10]", "value": 85, "unit": "%"}, {"measurement": "EC50", "setting": "[1]", "value": 143, "unit": "nM"}, {"measurement": "IC50", "setting": "[6]", "value": 117, "unit": "nM"}, {"measurement": "IC50", "setting": "[2]", "value": 245, "unit": "nM"}, {"measurement": "IC50", "setting": "[7]", "value": 35, "unit": "nM"}, {"measurement": "IC50", "setting": "[8]", "value": 56, "unit": "nM"}]}, {"smiles": "CC(C)(C#N)c1ccc(-n2cnc3cnc4ccc(C#Cc5cccnc5)cc4c32)cc1", "values": [{"measurement": "EC50", "setting": "[1]", "value": 446, "unit": "nM"}, {"measurement": "IC50", "setting": "[2]", "value": 150, "unit": "nM"}]}, {"smiles": "N#CCc1ccc(-n2cnc3cnc4ccc(C#Cc5cccnc5)cc4c32)cc1", "values": [{"measurement": "inhibition", "setting": "[11]", "value": 24, "unit": "%"}, {"measurement": "IC50", "setting": "[4]", "value": 432, "unit": "nM"}, {"measurement": "EC50", "setting": "[1]", "value": 416, "unit": "nM"}, {"measurement": "IC50", "setting": "[6]", "value": 67, "unit": "nM"}, {"measurement": "IC50", "setting": "[2]", "value": 34, "unit": "nM"}, {"measurement": "IC50", "setting": "[7]", "value": 98, "unit": "nM"}, {"measurement": "inhibition", "setting": "[12]", "value": 0, "unit": "%"}, {"measurement": "IC50", "setting": "[8]", "value": 64, "unit": "nM"}]}]}
